Measurements published in ChEMBL document CHEMBL5506013, “Mitochondria-Selective Dicationic Small-Molecule Ligand Targeting G-Quadruplex Structures for Human Colorectal Cancer Therapy” (J Med Chem, 2024).
The source made the active and inactive calls. The rule behind the calls is not given here.

Columns and labels:
DNA [1] = test: Binding affinity to HP19 DNA (non-G4 DNA) (unknown origin) assessed as increase in fluorescence intensity by fluorescence spectrophotometric analysis; type: nucleic-acid assay
In short: (§1)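 Oligonucleotides were pre-annealed at 95 °C for 10 min, then cooled slowly. Ligand (5 uM) was mixed with 20 uM DNA in buffer. Emission was collected over 550–800 nm, and enhancement was taken at 650 nm as F/F0.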

HeLa = test: Antiproliferative activity against human HeLa cells measured after 48 hrs by MTT assay; type: functional, cell-based
In short: (§2)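 Cells exposed to the ligands for 48 h. Viability was read by MTT, and the IC50 was derived from the response.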

[2] = Drug localization in nucleus of living human HCT-116 cells assessed as colocalization at 4 uM incubated for 1 hr by Hoechst33342 staining based analysis; type: ADME, subcellular; settings: hct-116, 1 h
HCT-116 [3] = test: Induction of cell cycle arrest in human HCT-116 cells assessed as accumulation of cells at G0/G1 phase measured after 72 hrs by PI staining based flow cytometry analysis; type: functional; settings: dose 1-4 µM
In short: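 HCT116 cells treated at 0-4 uM for 72 h. Cell-cycle distribution measured by flow cytometry and G0/G1 percentage recorded.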

Quadruplex DNA [4] = test: Binding affinity to mito 78 G4 DNA (unknown origin) assessed as increase in fluorescence intensity by fluorescence spectrophotometric analysis; type: nucleic-acid assay
In short: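 Fluorescence titration in buffer. Ligand at 5 uM mixed with 20 uM pre-annealed DNA (95 °C for 10 min, slow cooling). Emission collected at 550-800 nm and monitored at 650 nm. Result reported as fold enhancement F/F0 over ligand alone.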

DNA [5] = test: Binding affinity to SS19 DNA (non-G4 DNA) (unknown origin) assessed as dissociation constant measured upto 150 secs by isothermal titration calorimetry assay; type: nucleic-acid assay
DNA [6] = test: Binding affinity to HP19 DNA (non-G4 DNA) (unknown origin) assessed as increase in CD signal at 5 uM by circular dichroism spectroscopic analysis; type: nucleic-acid assay
Quadruplex DNA [7] = test: Binding affinity to Mut 78 G4 DNA (unknown origin) assessed as increase in fluorescence intensity by fluorescence spectrophotometric analysis; type: nucleic-acid assay; in short: as §1
HCT-116 [8] = test: Upregulation of cleaved caspase-3 level in human HCT-116 cells at upto 4 uM measured after 72 hrs by Western blot analysis; type: functional, cell-based
In short: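 HCT116 cells treated with ligand at 0-4 uM for 72 h. Lysates immunoblotted for Lamin B1, p53, p21, p16, gamma-H2A.x, caspase-3 and cleaved caspase-3, with beta-actin as loading control.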

HCT-116 [9] = test: Downregulation of ND3 mRNA level in human HCT-116 cells at 0 to 4 uM measured after 48 hrs by qRT-PCR analysis; type: functional, cell-based; settings: dose 0-4 µM
DNA [10] = test: Binding affinity to SS19 DNA (non-G4 DNA) (unknown origin) assessed as change in melting temperature at 5 uM by circular dichroism spectroscopic analysis; type: nucleic-acid assay
Quadruplex DNA [11] = test: Binding affinity to mito 0.5-15 G4 DNA (unknown origin) assessed as increase in fluorescence intensity by fluorescence spectrophotometric analysis; type: nucleic-acid assay; in short: as §1
HCT-116 [12] = test: Downregulation of ND1 mRNA level in human HCT-116 cells at 0 to 4 uM measured after 48 hrs by qRT-PCR analysis; type: functional, cell-based; settings: dose 0-4 µM
[13] = Antiproliferative activity against human HFF-1 cells measured after 48 hrs by MTT assay; type: toxicity, cell-based; settings: HFF-1 cells; in short: as §2
HCT-116 [14] = test: Induction of mitochondrial permeability transition pore opening in human HCT-116 cells measured after 48 hrs by calcein-AM staining based assay; type: functional, cell-based; settings: dose <= 4.0 µM
[15] = Drug localization in human HCT-116 cells overexpressing eBFP tagged Pif1 by measuring red foci at 4 uM incubated for 1 hr by hoechst33342 staining based analysis; type: ADME, cell-based; settings: hct-116, 1 h
In short: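 HCT116 cells overexpressing eBFP-tagged Pif1 (excitation 405 nm), with an eBFP-only control. Cells incubated with ligand 4 uM (excitation 488 nm) for 1 h, then red foci imaged by confocal microscopy in 100 cells. Mean ± SEM, t test.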

[16] = Toxicity in BALB/c nude mouse assessed as change in mean platelet volume at 5 mg/kg, iv administered every two days for 16 days; type: organism-based; settings: in vivo, 384 h, time 16 day
In short: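 HCT116 xenograft-bearing male Balb/c nude mice (6/group) dosed iv at 5 mg/kg every two days or with PBS. Whole blood collected at sacrifice on day 16 for hematology parameters.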

HCT-116 [17] = test: Downregulation of ND4 protein level in human HCT-116 cells at upto 4 uM incubated for 48 hrs by Western blot analysis; type: functional, cell-based
HFF-1 [18] = test: Downregulation of ND2 mRNA level in human HFF-1 cells at 0 to 4 uM measured after 48 hrs by qRT-PCR analysis; type: functional, cell-based; settings: dose 0-4 µM
[19] = Drug localization in mitochondria of living human HCT-116 cells assessed as colocalization at 4 uM incubated for 1 hr by Mito-tracker deep red staining based analysis; type: ADME; settings: hct-116, 1 h
Cell membrane = test: Induction of mitochondrial membrane potential depolarization in human HCT-116 cells assessed as […] in TMRE fluorescence incubated for 48 hrs by TMRE staining based analysis; type: cell membranes; settings: dose <= 4.0 µM
HCT-116 [20] = test: Induction of DNA damage in human HCT-116 assessed as increase in gammaH2AX level at upto 4 uM incubated for 72 hrs in presence of MitoTEMPOL by Western blot analysis; type: functional, cell-based
HCT-116 [21] = test: Inhibition of glycolysis in human HCT-116 cells assessed as reduction in glucose consumption at upto 4 uM measured after 3 hrs by Seahorse XFe24 analyzer; type: functional, cell-based
HCT-116 [22] = test: Antitumor activity against human HCT-116 cells xenografted in Balb/c nude mouse model assessed as induction of apoptosis at 5 mg/kg, iv administered every two days for 16 days by TUNEL staining based analysis; type: functional, organism-based; settings: time 16.0 day
In short: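 Tumours came from HCT116-xenografted male Balb/c nude mice given 5 mg/kg i.v. every two days, or PBS, for 16 days. Tumour tissue sections were stained by TUNEL for apoptosis and by Ki67 immunofluorescence for proliferation, then compared with the control group.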

HCT-116 [23] = test: Downregulation of lamin B1 level in human HCT-116 cells measured after 72 hrs by Western blot analysis; type: functional, cell-based; settings: dose <= 4.0 µM
In short: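 HCT116 cells treated with ligand at 0-4 uM for 72 h. Lamin B1 and Ki67 imaged by immunofluorescence (excitation 635 nm), or lamin B1 probed on Western blot with β-actin as loading control.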

PANC-1 = test: Antiproliferative activity against human PANC-1 cells measured after 48 hrs by MTT assay; type: functional, cell-based; settings: PANC-1, 48 h; in short: as §2
HFF-1 [24] = test: Downregulation of ND1 gene expression in human HFF-1 cells at 0 to 4 uM measured after 48 hrs by q-PCR analysis; type: functional, cell-based; settings: dose 0-4 µM
Quadruplex DNA [25] = test: Binding affinity to Mito 29 G4 DNA (unknown origin) assessed as change in melting temperature at 5 uM by circular dichroism spectroscopic analysis; type: nucleic-acid assay
HCT-116 [26] = test: Downregulation of COX2 mRNA level in human HCT-116 cells at 0 to 4 uM measured after 48 hrs by qRT-PCR analysis; type: functional, cell-based; settings: dose 0-4 µM
HCT-116 [27] = test: Induction of apoptosis in human HCT-116 cells at upto 4 uM measured after 72 hrs by annexin V-BUV396 and 7-AAD staining based flow cytometry analysis (reference value: 2.64%); type: functional; settings: up to 4 µM
In short: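 HCT116 cells treated at 0-4 uM for 72 h, stained with Annexin V-BUV396 and 7-AAD, and the apoptotic fraction quantified by flow cytometry.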

Question: For C(=C\c1ccc2ccccc2[n+]1CCCCCCCC[n+]1c(/C=C/c2ccc(N3CCCCC3)cc2)ccc2ccccc21)/c1ccc(N2CCCCC2)cc1.[I-].[I-], which Activity (DNA [1]) is on record?
Answer: The Activity was “inactive”.

Question: What about the IC50 (HeLa) of the same compound?
Answer: The IC50 was 23.5 µM.

Question: What about the Drug uptake [2] of the same compound?
Answer: The Drug uptake was “Not Active”.

Question: What about the Activity (HCT-116 [3]) of the same compound?
Answer: The Activity was “Dose-Dependent Effect”.

Question: What about the Activity (Quadruplex DNA [4]) of the same compound?
Answer: The Activity was “Active”.

Question: What about the Kd (DNA [5]) of the same compound?
Answer: The Kd was over 4.7 µM.

Question: And the Activity (DNA [6])?
Answer: The Activity was “inactive”.

Question: What about the Activity (Quadruplex DNA [7]) of the same compound?
Answer: The Activity was “inactive”.

Question: What about the Activity (HCT-116 [8]) of the same compound?
Answer: Its Activity is “Active”.

Question: And the Activity (HCT-116 [9])?
Answer: The Activity was “Active”.

Question: And the ΔTm (DNA [10])?
Answer: The ΔTm was 0.5 °C.

Question: And the Activity (Quadruplex DNA [11])?
Answer: The Activity was “Active”.

Question: And the Activity (HCT-116 [12])?
Answer: Its Activity is “Active”.

Question: And the IC50 at 48 h [13]?
Answer: Its IC50 at 48 h is 32.7 µM.

Question: And the Activity (HCT-116 [14])?
Answer: Its Activity is “Dose-Dependent Effect”.

Question: What about the Drug uptake [15] of the same compound?
Answer: The Drug uptake was “Not Active”.

Question: And the Activity [16]?
Answer: Its Activity is “Non-Toxic”.

Question: What about the Activity (HCT-116 [17]) of the same compound?
Answer: The Activity was “Active”.

Question: And the Activity (HFF-1 [18])?
Answer: Its Activity is “Active”.

Question: What about the Drug uptake [19] of the same compound?
Answer: The Drug uptake was “Active”.

Question: What about the Activity (Cell membrane) of the same compound?
Answer: Its Activity is “Dose-Dependent Effect”.

Question: And the Activity (HCT-116 [20])?
Answer: Its Activity is “inactive”.

Question: And the inhibition (HCT-116 [21])?
Answer: Its inhibition is “Active”.

Question: And the Activity (HCT-116 [22])?
Answer: Its Activity is “Active”.

Question: What about the Activity (HCT-116 [23]) of the same compound?
Answer: The Activity was “Dose-Dependent Effect”.

Question: And the IC50 (PANC-1)?
Answer: The IC50 was 24.8 µM.

Question: What about the Activity (HFF-1 [24]) of the same compound?
Answer: Its Activity is “inactive”.

Question: What about the ΔTm (Quadruplex DNA [25]) of the same compound?
Answer: The ΔTm was 3.6 °C.

Question: What about the Activity (HCT-116 [26]) of the same compound?
Answer: Its Activity is “Active”.

Question: What about the Activity (HCT-116 [27]) of the same compound?
Answer: Its Activity is 27.4%.
